Results gathered from unrelated publications.

| Structure (SMILES) | tested on | test | system | conditions | measurement | value |
| --- | --- | --- | --- | --- | --- | --- |
| CNC(C)Cc1ccc2c(c1)OCO2 (stereo not drawn) |  | metabolic stability | human, liver microsomes | 0.5 µM | half-life | > 150 min |
| NCCNC(=O)O[C@H]1CCC[C@@]2(C1)OOC1(O2)C2CC3CC(C2)CC1C3 (stereo partly drawn) |  |  | male CD-1 mouse, plasma | intravenous, 3 mg/kg | MRT(0-inf) | 35.2 min |
| COCC1=N[C@@]2(O)[C@H](C(=O)N(C)OC)[C@@H](c3ccccc3)[C@]3(c4ccc(OC)cc4)Oc4cc(OC)cc(OC)c4[C@]23N1 |  | metabolic stability | human, liver microsomes | 1 µM, pH 7.4 | half-life | 24.8 min |
| CN1CCN(S(=O)(=O)c2cc([N+](=O)[O-])ccc2N(CCOS(C)(=O)=O)CCOS(C)(=O)=O)CC1 |  |  | female SCID mouse, plasma | intraperitoneal, 25 mg/kg | MRT(0-inf) | 25.2 min |
| CC(C)(N)CNC(=O)O[C@H]1CCC[C@@]2(C1)OOC1(O2)C2CC3CC(C2)CC1C3 (stereo partly drawn) |  |  | male CD-1 mouse, plasma | intravenous, 3 mg/kg | MRT(0-inf) | 32.5 min |
| Cn1cc2c3c1C(=O)C(N)=CC3=NCC2 | HepG2 | cell growth or viability, MTT |  | 72 h | CC50 | 2000 nM |
| CNC(C)Cc1ccc2n[se]nc2c1 (stereo not drawn) |  | metabolic stability | human, liver microsomes | 0.5 µM | half-life | > 150 min |
| Cn1cc2c3c1C(=O)C(N)=CC3=[N+](C)CC2 | HepG2 | cell growth or viability, MTT |  | 72 h | CC50 | 1000 nM |
| COc1ccc([C@@]23Oc4cc(OC)cc(OC)c4[C@@]24NC(C)=N[C@@]4(O)[C@H](C(=O)N(C)OC)[C@H]3c2ccccc2)cc1 |  | metabolic stability | human, liver microsomes |  | half-life | 120 min |
